Measurements reported in ChEMBL document CHEMBL1148523, “Synthesis and biological evaluation of novel pyridazinone-based alpha4 integrin receptor antagonists” (J Med Chem, 2006).

Tests used:
Integrin alpha-4/beta-1 = Integrin alpha-4/beta-1 (Homo sapiens, UniProt P05556+P13612); assay: Inhibition of binding of alpha4beta1 integrin receptor expressed in human Ramos cells to immobilized VCAM1; format: cell-based
[1] = Oral bioavailability in rat at 30 mg/kg, po and 3 mg/kg, iv; format: ADME, organism-based; conditions: in vivo
How it was run: (§1)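 Rats were given 3 mg/kg iv or 30 mg/kg by oral gavage (oral vehicle 10% PEG 400 in PBS, pH 7.0-7.5). Heparinized blood was sampled after dosing and the plasma stored at -70 °C. Analysis was by LC-MS-MS with multiple reaction monitoring, using plasma calibration standards of 0.01-10 µM (LOQ 0.01 µM). For ester prodrugs, the parent acid was quantified. AUC was taken after oral dosing and t1/2 after iv dosing.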

[2] = Half life in rat at 3 mg/kg, iv; format: ADME, organism-based; set-up: dose 3 mg/kg, route intravenous; conditions: in vivo; how it was run: as §1
[3] = AUC in rat at 30 mg/kg, po; format: ADME, organism-based; set-up: dose 30 mg/kg, route oral; conditions: plasma; how it was run: as §1
Integrin alpha-4/beta-7 = biological target: T1, Integrin alpha-4/beta-7 (Homo sapiens, UniProt P13612+P26010); assay: Inhibition of binding of alpha-4-beta-7 integrin receptor expressed in human K562 cells to immobilized MAdCAM1; format: cell-based
T1 sequence (P13612 whole entry): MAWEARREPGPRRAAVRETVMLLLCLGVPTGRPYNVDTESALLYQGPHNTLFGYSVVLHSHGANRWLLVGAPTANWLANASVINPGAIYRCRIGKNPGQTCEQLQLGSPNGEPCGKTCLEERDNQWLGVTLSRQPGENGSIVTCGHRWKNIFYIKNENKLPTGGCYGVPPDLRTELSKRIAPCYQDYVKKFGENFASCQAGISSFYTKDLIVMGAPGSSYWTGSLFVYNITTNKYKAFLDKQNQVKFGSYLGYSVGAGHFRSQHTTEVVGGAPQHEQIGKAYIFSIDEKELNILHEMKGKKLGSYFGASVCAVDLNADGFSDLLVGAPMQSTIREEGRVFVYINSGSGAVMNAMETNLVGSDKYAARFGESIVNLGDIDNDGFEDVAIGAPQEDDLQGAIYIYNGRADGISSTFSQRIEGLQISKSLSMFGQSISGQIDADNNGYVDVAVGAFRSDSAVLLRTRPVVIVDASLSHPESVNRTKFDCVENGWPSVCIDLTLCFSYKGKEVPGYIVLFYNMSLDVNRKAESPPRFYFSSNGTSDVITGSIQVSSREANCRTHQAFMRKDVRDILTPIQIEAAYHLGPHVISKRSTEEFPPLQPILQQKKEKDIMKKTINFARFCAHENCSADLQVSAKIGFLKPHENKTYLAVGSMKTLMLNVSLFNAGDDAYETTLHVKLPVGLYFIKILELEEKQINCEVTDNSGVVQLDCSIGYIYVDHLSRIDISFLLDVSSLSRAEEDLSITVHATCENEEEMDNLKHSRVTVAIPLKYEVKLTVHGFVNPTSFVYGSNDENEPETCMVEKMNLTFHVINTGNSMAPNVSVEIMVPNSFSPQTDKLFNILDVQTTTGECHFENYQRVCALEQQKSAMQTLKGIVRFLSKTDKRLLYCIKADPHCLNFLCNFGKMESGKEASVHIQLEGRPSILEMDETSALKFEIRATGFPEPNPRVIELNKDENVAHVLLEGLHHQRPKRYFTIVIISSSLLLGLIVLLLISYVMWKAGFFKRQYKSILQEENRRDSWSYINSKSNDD
T1 sequence (P26010 whole entry): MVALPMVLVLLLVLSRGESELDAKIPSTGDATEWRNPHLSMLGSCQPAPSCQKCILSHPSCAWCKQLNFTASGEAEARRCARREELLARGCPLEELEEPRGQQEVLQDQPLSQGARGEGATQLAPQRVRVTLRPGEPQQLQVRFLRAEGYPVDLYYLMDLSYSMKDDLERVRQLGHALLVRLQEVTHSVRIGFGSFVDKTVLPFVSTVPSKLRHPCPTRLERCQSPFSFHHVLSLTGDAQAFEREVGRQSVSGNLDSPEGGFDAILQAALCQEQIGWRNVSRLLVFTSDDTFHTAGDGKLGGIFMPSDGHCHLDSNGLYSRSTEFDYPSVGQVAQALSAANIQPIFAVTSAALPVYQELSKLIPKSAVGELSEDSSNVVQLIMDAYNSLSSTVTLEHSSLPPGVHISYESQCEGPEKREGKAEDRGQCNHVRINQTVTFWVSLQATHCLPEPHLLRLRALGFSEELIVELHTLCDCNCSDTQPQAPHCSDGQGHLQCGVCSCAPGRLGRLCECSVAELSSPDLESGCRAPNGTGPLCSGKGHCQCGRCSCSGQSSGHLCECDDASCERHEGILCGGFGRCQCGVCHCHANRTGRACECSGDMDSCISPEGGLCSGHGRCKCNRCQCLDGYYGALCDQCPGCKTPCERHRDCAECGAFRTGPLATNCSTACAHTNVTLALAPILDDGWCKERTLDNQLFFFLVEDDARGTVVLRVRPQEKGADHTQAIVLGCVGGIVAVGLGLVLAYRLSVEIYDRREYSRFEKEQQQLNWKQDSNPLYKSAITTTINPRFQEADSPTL

[4] = Volume of distribution in rat at 3 mg/kg, iv; format: ADME, organism-based; set-up: dose 3 mg/kg, route intravenous; conditions: in vivo, read-out: Vdss; how it was run: as §1
[5] = Clearance in rat at 3 mg/kg, iv; format: ADME, organism-based; set-up: dose 3 mg/kg, route intravenous; conditions: in vivo; how it was run: as §1
[6] = Inhibition of adhesion of human HL60 cell to TNF-alpha-stimulated HUVEC cells mediated by ELAM1; format: functional, cell-based
[7] = Inhibition of adhesion of human Ramos cell to TNF-alpha-stimulated HUVEC cells mediated by VCAM1; format: functional, cell-based
[8] = Inhibition of adhesion of human U937 cell to LPS-stimulated HUVEC cells mediated by ICAM1/VCAM1; format: functional, cell-based
Mus musculus = assay: Inhibition of DSS-induced colitis in mouse at 60 mg/kg, po after 7 days; format: functional; conditions: 168 h
How it was run: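 Female Balb/c mice, 11-14 weeks old (n = 10/group), drank 5% DSS in tap water ad libitum for 7 days, freshly changed daily. Oral gavage at 60 mg/kg in 10% PEG 400 in D5W, or vehicle alone, began on the day of induction and continued twice daily for 7 days. Colons were then dissected. The macroscopic score combined colon shrinkage, stool consistency and colon damage.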

Integrin alpha-4/beta-1, sequence (P05556 whole entry, one chain of several): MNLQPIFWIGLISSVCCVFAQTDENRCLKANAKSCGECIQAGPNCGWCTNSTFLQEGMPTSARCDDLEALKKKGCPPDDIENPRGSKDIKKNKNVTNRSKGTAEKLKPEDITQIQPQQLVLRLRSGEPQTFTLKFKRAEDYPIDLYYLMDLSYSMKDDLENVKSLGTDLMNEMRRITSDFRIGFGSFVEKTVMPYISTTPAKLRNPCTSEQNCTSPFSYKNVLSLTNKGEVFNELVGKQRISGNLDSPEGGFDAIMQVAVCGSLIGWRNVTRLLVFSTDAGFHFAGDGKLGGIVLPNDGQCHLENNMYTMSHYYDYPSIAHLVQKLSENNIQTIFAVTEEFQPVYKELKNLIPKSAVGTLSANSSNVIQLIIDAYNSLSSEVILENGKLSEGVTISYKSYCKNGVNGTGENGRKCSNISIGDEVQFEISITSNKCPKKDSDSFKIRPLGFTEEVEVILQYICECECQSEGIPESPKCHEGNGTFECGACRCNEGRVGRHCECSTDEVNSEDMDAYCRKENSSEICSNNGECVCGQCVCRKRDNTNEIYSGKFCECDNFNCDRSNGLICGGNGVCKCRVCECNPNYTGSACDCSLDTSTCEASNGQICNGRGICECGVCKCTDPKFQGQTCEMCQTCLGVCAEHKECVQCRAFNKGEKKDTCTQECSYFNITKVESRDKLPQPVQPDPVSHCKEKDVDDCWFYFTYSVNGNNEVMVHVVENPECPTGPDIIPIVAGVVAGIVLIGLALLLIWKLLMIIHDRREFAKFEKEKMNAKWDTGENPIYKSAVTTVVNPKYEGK

| IC50 (Integrin alpha-4/beta-1) [nM] | bioavailability [1] [%] | half-life [2] [min] | AUC [3] [µM·h] | IC50 (Integrin alpha-4/beta-7) [nM] | SMILES | other results |
| --- | --- | --- | --- | --- | --- | --- |
| > 5000 |  |  |  |  | CCCN(C(=O)N[C@@H](Cc1ccc(-c2c(OC)cnn(C)c2=O)cc1)C(=O)O)c1ccccc1 |  |
|  | 14 | 24 | 47 |  | COc1cnn(C)c(=O)c1-c1ccc(C[C@H](NC(=O)N(C)CC(C)C)C(=O)OCCO)cc1 |  |
| 110 |  |  |  |  | Cn1ncc(N2CCCC2)c(-c2ccc(C[C@H](NC(=O)c3c(Cl)cccc3Cl)C(=O)O)cc2)c1=O |  |
| 1800 | 3 | 54 | 5.2 |  | COc1cnn(C)c(=O)c1-c1ccc(C[C@H](NC(=O)N(C)CC(C)C)C(=O)O)cc1 | Vd [4]: 0.19 L/kg; clearance [5]: 7.8 mL/min/kg |
| 150 |  |  |  |  | Cn1ncc(OC2CCCCC2)c(-c2ccc(C[C@H](NC(=O)c3c(Cl)cccc3Cl)C(=O)O)cc2)c1=O |  |
| > 5000 |  |  |  |  | COc1cnn(C)c(=O)c1-c1ccc(C[C@H](NC(=O)OC(C)(C)C)C(=O)O)cc1 |  |
|  | 8 | 42 | 1.7 |  | COC(=O)[C@H](Cc1ccc(-c2c(OC)cnn(C)c2=O)cc1)NC(=O)c1c(Cl)cccc1Cl |  |
|  |  |  |  | 100 | COc1cnn(Cc2ccccc2)c(=O)c1-c1ccc(C[C@H](NC(=O)c2c(Cl)cccc2Cl)C(=O)O)cc1 |  |
| 170 |  |  |  | 2 | CCOc1cnn(C)c(=O)c1-c1ccc(C[C@H](NC(=O)c2c(Cl)cccc2Cl)C(=O)O)cc1 |  |
|  | 4 |  | 2.3 |  | CCOC(=O)[C@H](Cc1ccc(-c2c(OC)cnn(C)c2=O)cc1)NC(=O)c1c(Cl)cccc1Cl |  |
| > 5000 |  |  |  | 1500 | COc1cnn(C)c(=O)c1-c1ccc(C[C@H](NC(=O)N(C)C)C(=O)O)cc1 |  |
| 1000 |  |  |  |  | COc1cnnc(O)c1-c1ccc(C[C@H](NC(=O)c2c(Cl)cccc2Cl)C(=O)O)cc1 |  |

The next lines start with the compound.

| SMILES | IC50 (Integrin alpha-4/beta-1) [nM] | bioavailability [1] [%] | half-life [2] [min] | AUC [3] [µM·h] | IC50 (Integrin alpha-4/beta-7) [nM] | other results |
| --- | --- | --- | --- | --- | --- | --- |
| Cn1ncc(OCCN2CCOCC2)c(-c2ccc(C[C@H](NC(=O)c3c(Cl)cccc3Cl)C(=O)O)cc2)c1=O | 66 |  |  |  |  |  |
| COc1cnn(C)c(=O)c1-c1ccc(C[C@H](NC(=O)c2c(Cl)cccc2Cl)C(=O)OCCO)cc1 |  | 7 | 60 | 3.3 |  |  |
| COC(=O)N[C@@H](Cc1ccc(-c2c(OC)cnn(C)c2=O)cc1)C(=O)O | > 5000 |  |  |  |  |  |
| Cn1ncc(OC(F)F)c(-c2ccc(C[C@H](NC(=O)c3c(Cl)cccc3Cl)C(=O)O)cc2)c1=O | 280 |  |  |  | 8 |  |
| COc1cnn(C)c(=O)c1-c1ccc(C[C@H](NC(=O)c2c(Cl)cccc2Cl)C(=O)O)cc1 |  | 1 | 12 | 0.5 |  | IC50 [6]: < 5 nM; Vd [4]: 0.4 L/kg; clearance [5]: 22 mL/min/kg; IC50 [7]: 43 nM; IC50 [8]: 14 nM |
| COc1cnn(C2CCCCC2)c(=O)c1-c1ccc(C[C@H](NC(=O)c2c(Cl)cccc2Cl)C(=O)O)cc1 | > 5000 |  |  |  | 330 |  |
| COc1cnn(CCO)c(=O)c1-c1ccc(C[C@H](NC(=O)OC(C)(C)C)C(=O)O)cc1 | > 5000 | 1 | 12 | 1.6 | 110 | Vd [4]: 0.11 L/kg; clearance [5]: 6 mL/min/kg |
| COc1cnn(CCO)c(=O)c1-c1ccc(C[C@H](NC(=O)OC(C)(C)C)C(=O)OCCO)cc1 |  | 31 | 66 | 51 |  | inhibition in vivo at 60 mg/kg (Mus musculus): 54% |
| COc1cnn(CCO)c(=O)c1-c1ccc(C[C@H](NC(=O)c2c(Cl)cccc2Cl)C(=O)O)cc1 | 130 |  |  |  |  |  |
| Cn1ncc(O)c(-c2ccc(C[C@H](NC(=O)c3c(Cl)cccc3Cl)C(=O)O)cc2)c1=O |  |  |  |  | 49 |  |
